Results published in ChEMBL document CHEMBL1155222, “Synthesis and anticancer activity of N-bis(trifluoromethyl)alkyl-N'-thiazolyl and N-bis(trifluoromethyl)alkyl-N'-benzothiazolyl ureas” (2009).
Activity calls are given as the source filed them.

What was measured:
Assay type in all cases: functional
NCI-H460 [1] = assay: Anticancer activity against human NCI-H460 cells assessed as cell growth at 100 uM after 48 hrs by Alamar blue assay relative to control; settings: NCI-H460, 48 h, read-out: Activity
Method in brief: (§1)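 NCI one-dose pre-test on MCF7, NCI-H460 and SF-268. Cells were inoculated and preincubated, then exposed to a single 10^-4 M concentration for 48 h. End-point was alamar blue. Results are percent growth versus untreated control cells, with negative values indicating cell kill.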

MCF7 [2] = assay: Anticancer activity against human MCF7 cells assessed as cell growth at 100 uM after 48 hrs by Alamar blue assay relative to control; settings: MCF7, 48 h, read-out: Activity; method in brief: as §1
SF-268 [3] = assay: Anticancer activity against human SF268 cells assessed as cell growth at 100 uM after 48 hrs by Alamar blue assay relative to control; settings: SF-268, 48 h, read-out: Activity; method in brief: as §1
CCRF-CEM = assay: Anticancer activity against human CCRF-CEM cells after 48 hrs by sulforhodamine B assay
Method in brief: (§2)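 NCI 60-cell-line screen. Cells grown in RPMI 1640 with 5% FBS and 2 mM L-glutamine, plated at 5000–40,000 cells/well, and preincubated 24 h at 37 °C under 5% CO2. Compounds were taken from DMSO stocks and tested at five final concentrations, 10^-4 to 10^-8 M, for 48 h. Cells were TCA-fixed, stained with 0.4% SRB, and read at 515 nm. GI50, TGI and LC50 were derived as log molar values.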

HL-60(TB) = assay: Anticancer activity against human HL-60(TB) cells after 48 hrs by sulforhodamine B assay
Method in brief: (§3)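 NCI 60-cell-line screen. Cells were grown in RPMI 1640 with 5% FBS and 2 mM L-glutamine, seeded at 5000–40,000 cells/well and preincubated 24 h at 37 °C, 5% CO2. Compounds in DMSO were diluted in medium with gentamicin and tested at five concentrations (10^-4 to 10^-8 M) for 48 h. Cells were then fixed with TCA, stained with SRB and read at 515 nm.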

K562 = assay: Anticancer activity against human K562 cells after 48 hrs by sulforhodamine B assay; method in brief: as §2
MOLT-4 = assay: Anticancer activity against human MOLT4 cells after 48 hrs by sulforhodamine B assay; method in brief: as §2
RPMI8266 = assay: Anticancer activity against human RPMI8266 cells after 48 hrs by sulforhodamine B assay; method in brief: as §2
SR = assay: Anticancer activity against human SR cells after 48 hrs by sulforhodamine B assay
Method in brief: (§4)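 NCI 60-cell-line panel; cells grown in RPMI 1640 with 5% FBS and 2 mM L-glutamine, plated at 5000–40,000 cells/well and preincubated 24 h at 37 °C, 5% CO2. Compounds came from DMSO stocks diluted in medium with gentamicin and were tested at five final concentrations, 10^-4 to 10^-8 M, for 48 h. Cells were fixed with TCA, stained with SRB and read at 515 nm. GI50, TGI and LC50 were derived as log molar values.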

A549 = assay: Anticancer activity against human A549 cells after 48 hrs by sulforhodamine B assay; method in brief: as §2
EKVX = assay: Anticancer activity against human EKVX cells after 48 hrs by sulforhodamine B assay; method in brief: as §2
HOP-62 = assay: Anticancer activity against human HOP62 cells after 48 hrs by sulforhodamine B assay; method in brief: as §2
HOP-92 = assay: Anticancer activity against human HOP92 cells after 48 hrs by sulforhodamine B assay; method in brief: as §2
NCI-H226 = assay: Anticancer activity against human NCI-H226 cells after 48 hrs by sulforhodamine B assay; method in brief: as §2
NCI-H322M = assay: Anticancer activity against human NCI-H322M cells after 48 hrs by sulforhodamine B assay; method in brief: as §2
NCI-H460 [4] = assay: Anticancer activity against human NCI-H460 cells after 48 hrs by sulforhodamine B assay; method in brief: as §2
NCI-H522 = assay: Anticancer activity against human NCI-H522 cells after 48 hrs by sulforhodamine B assay; method in brief: as §2
NCI-H23 = assay: Anticancer activity against human NCI-H23 cells after 48 hrs by sulforhodamine B assay; method in brief: as §3
COLO 205 = assay: Anticancer activity against human COLO205 cells after 48 hrs by sulforhodamine B assay; method in brief: as §2
HCC 2998 = assay: Anticancer activity against human HCC2998 cells after 48 hrs by sulforhodamine B assay; method in brief: as §2
HCT-116 = assay: Anticancer activity against human HCT116 cells after 48 hrs by sulforhodamine B assay; method in brief: as §2
HCT-15 = assay: Anticancer activity against human HCT15 cells after 48 hrs by sulforhodamine B assay; method in brief: as §2
HT-29 = assay: Anticancer activity against human HT-29 cells after 48 hrs by sulforhodamine B assay; method in brief: as §2
KM12 = assay: Anticancer activity against human KM12 cells after 48 hrs by sulforhodamine B assay; method in brief: as §2
SW-620 = assay: Anticancer activity against human SW620 cells after 48 hrs by sulforhodamine B assay; method in brief: as §4
SF-268 [5] = assay: Anticancer activity against human SF268 cells after 48 hrs by sulforhodamine B assay; method in brief: as §2
SF-295 = assay: Anticancer activity against human SF295 cells after 48 hrs by sulforhodamine B assay; method in brief: as §2
SF-539 = assay: Anticancer activity against human SF539 cells after 48 hrs by sulforhodamine B assay; method in brief: as §2
SNB-19 = assay: Anticancer activity against human SNB19 cells after 48 hrs by sulforhodamine B assay; method in brief: as §4
SNB-75 = assay: Anticancer activity against human SNB75 cells after 48 hrs by sulforhodamine B assay; method in brief: as §4
U-251 = assay: Anticancer activity against human U251 cells after 48 hrs by sulforhodamine B assay; method in brief: as §4
LOX IMVI = assay: Anticancer activity against human LOXIMVI cells after 48 hrs by sulforhodamine B assay; method in brief: as §2
Malme-3M = assay: Anticancer activity against human MALME-3M cells after 48 hrs by sulforhodamine B assay; method in brief: as §2
M14 = assay: Anticancer activity against human M14 cells after 48 hrs by sulforhodamine B assay; method in brief: as §2
SK-MEL-2 = assay: Anticancer activity against human SK-MEL-2 cells after 48 hrs by sulforhodamine B assay; method in brief: as §2
SK-MEL-28 = assay: Anticancer activity against human SK-MEL-28 cells after 48 hrs by sulforhodamine B assay; method in brief: as §2
SK-MEL-5 = assay: Anticancer activity against human SK-MEL-5 cells after 48 hrs by sulforhodamine B assay; method in brief: as §2
UACC-257 = assay: Anticancer activity against human UACC257 cells after 48 hrs by sulforhodamine B assay; method in brief: as §4
UACC-62 = assay: Anticancer activity against human UACC62 cells after 48 hrs by sulforhodamine B assay; method in brief: as §4
IGROV-1 = assay: Anticancer activity against human IGROV1 cells after 48 hrs by sulforhodamine B assay; method in brief: as §2
OVCAR-3 = assay: Anticancer activity against human OVCAR-3 cells after 48 hrs by sulforhodamine B assay; method in brief: as §2
OVCAR-4 = assay: Anticancer activity against human OVCAR4 cells after 48 hrs by sulforhodamine B assay; method in brief: as §2
OVCAR-5 = assay: Anticancer activity against human OVCAR5 cells after 48 hrs by sulforhodamine B assay; method in brief: as §2
OVCAR-8 = assay: Anticancer activity against human OVCAR8 cells after 48 hrs by sulforhodamine B assay; method in brief: as §2
SK-OV-3 = assay: Anticancer activity against human SKOV3 cells after 48 hrs by sulforhodamine B assay; method in brief: as §2
786-0 = assay: Anticancer activity against human 786-0 cells after 48 hrs by sulforhodamine B assay; method in brief: as §2
A498 = assay: Anticancer activity against human A498 cells after 48 hrs by sulforhodamine B assay; method in brief: as §2
ACHN = assay: Anticancer activity against human ACHN cells after 48 hrs by sulforhodamine B assay; method in brief: as §2
CAKI-1 = assay: Anticancer activity against human Caki1 cells after 48 hrs by sulforhodamine B assay; method in brief: as §2
RXF 393 = assay: Anticancer activity against human RXF393 cells after 48 hrs by sulforhodamine B assay; method in brief: as §2
SN12C = assay: Anticancer activity against human SN12C cells after 48 hrs by sulforhodamine B assay; method in brief: as §4
TK-10 = assay: Anticancer activity against human TK10 cells after 48 hrs by sulforhodamine B assay; method in brief: as §4
UO-31 = assay: Anticancer activity against human UO31 cells after 48 hrs by sulforhodamine B assay; method in brief: as §4
PC-3 = assay: Anticancer activity against human PC3 cells after 48 hrs by sulforhodamine B assay; method in brief: as §2
DU-145 = assay: Anticancer activity against human DU145 cells after 48 hrs by sulforhodamine B assay; method in brief: as §2
MCF7 [6] = assay: Anticancer activity against human MCF7 cells after 48 hrs by sulforhodamine B assay; method in brief: as §2
NCI/ADR-RES = assay: Anticancer activity against human NCI/ADR-RES cells after 48 hrs by sulforhodamine B assay; method in brief: as §2
MDA-MB-231 = assay: Anticancer activity against human MDA-MB-231 cells after 48 hrs by sulforhodamine B assay; method in brief: as §2
Hs-578T = assay: Anticancer activity against human Hs 578T cells after 48 hrs by sulforhodamine B assay; method in brief: as §2
MDA-MB-435 = assay: Anticancer activity against human MDA-MB-435 cells after 48 hrs by sulforhodamine B assay; method in brief: as §2
MDA-N = assay: Anticancer activity against human MDA-N cells after 48 hrs by sulforhodamine B assay; method in brief: as §2
BT-549 = assay: Anticancer activity against human BT549 cells after 48 hrs by sulforhodamine B assay; method in brief: as §2
T47D = assay: Anticancer activity against human T47D cells after 48 hrs by sulforhodamine B assay; method in brief: as §4

CC(NC(=O)Nc1nccs1)(C(F)(F)F)C(F)(F)F
59%: growth at 100 µM (MCF7 [2])
74%: growth at 100 µM (SF-268 [3])
49%: growth at 100 µM (NCI-H460 [1])

FC(F)(F)C(=Cc1nc2ccccc2s1)C(F)(F)F
inactive: logGI50 (CCRF-CEM) | logGI50 (HL-60(TB)) | logGI50 (K562) | logGI50 (MOLT-4) | logGI50 (RPMI8266) | logGI50 (SR) | logGI50 (A549) | logGI50 (EKVX) | logGI50 (HOP-62) | logGI50 (HOP-92) | logGI50 (NCI-H226) | logGI50 (NCI-H322M) | logGI50 (NCI-H460 [4]) | logGI50 (NCI-H522) | logGI50 (NCI-H23) | logGI50 (COLO 205) | logGI50 (HCC 2998) | logGI50 (HCT-116) | logGI50 (HCT-15) | logGI50 (HT-29) | logGI50 (KM12) | logGI50 (SW-620) | logGI50 (SF-268 [5]) | logGI50 (SF-295) | logGI50 (SF-539) | logGI50 (SNB-19) | logGI50 (SNB-75) | logGI50 (U-251) | logGI50 (LOX IMVI) | logGI50 (Malme-3M) | logGI50 (M14) | logGI50 (SK-MEL-2) | logGI50 (SK-MEL-28) | logGI50 (SK-MEL-5) | logGI50 (UACC-257) | logGI50 (UACC-62) | logGI50 (IGROV-1) | logGI50 (OVCAR-3) | logGI50 (OVCAR-4) | logGI50 (OVCAR-5) | logGI50 (OVCAR-8) | logGI50 (SK-OV-3) | logGI50 (786-0) | logGI50 (A498) | logGI50 (ACHN) | logGI50 (CAKI-1) | logGI50 (RXF 393) | logGI50 (SN12C) | logGI50 (TK-10) | logGI50 (UO-31) | logGI50 (PC-3) | logGI50 (DU-145) | logGI50 (MCF7 [6]) | logGI50 (NCI/ADR-RES) | logGI50 (MDA-MB-231) | logGI50 (Hs-578T) | logGI50 (MDA-MB-435) | logGI50 (MDA-N) | logGI50 (BT-549) | logGI50 (T47D)
